# STEP block: STEP phosphatase inhibitors, primary screen, biochemical, fluorescence intensity, uHTS. 0.25% of 360,000 active. Tyrosine-protein phosphatase non-receptor type 5 (Homo sapiens), P54829. inhibition, % at 20 µM. recombinant STEP, OMFP fluorogenic substrate;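 active = inhibition at 20 µM, scaled per plate between control wells, above about 37%, limit read from the data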;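 note: 0% = DMSO with enzyme and substrate and 100% = substrate only without enzyme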
#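 Assay system: isolated STEP enzyme / Timing: 20 min at room temperature, dark / Doses: 20 µM, 1% DMSO / Technique: fluorescence intensity, excitation 480 nm, emission 540 nm / Reagent: fluorogenic phosphatase substrate OMFP at 25 µM final / Measure: percent inhibition scaled to no-enzyme and uninhibited-enzyme controls, plate-pattern corrected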
# DNMT1 inh: human DNMT1 methyltransferase inhibitors, primary screen, biochemical, molecular beacon, fluorescence, HinP1I cleavage, uHTS; inhibition (reported as % activation of signal), % at 10 µM; 0.83% of 360,000 active; AID 588458, 2011; in the data active = inhibition above about 50%
# Rpn11 inh: Rpn11 (PSMD14) deubiquitinase inhibitors, primary screen, biochemical, fluorescence polarization, uHTS; 26S proteasome non-ATPase regulatory subunit 14 (Homo sapiens), O00487; human 26S proteasome, Ub4-pepOG fluorescence polarization; 20S core pre-blocked with epoxomicin; inhibition, % at 20 µM; 0.59% of 360,000 active; AID 588493, 2011;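 active = inhibition at 20 µM, scaled to each plate's controls, above about 33%, limit read from the data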
# Scp1 inh: Scp-1 phosphatase inhibitors, primary screen, biochemical, colorimetric, uHTS | 0.88% of 340,000 active | AID 493091, 2011 | Recombinant Scp1, phosphopeptide, malachite green phosphate absorbance | inhibition, % at 20 µM | Carboxy-terminal domain RNA polymerase II polypeptide A small phosphatase 1 (Homo …;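 active = inhibition above about 50% at 20 µM, limit read from the data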;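 note: plate controls were DMSO wells with enzyme for no effect and wells lacking enzyme for full effect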
#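 Assay system: SCP-1 catalytic fragment, aa 76-261 | Buffer or medium: Tris acetate buffer pH 5.5 with MgCl2 and Tween-20 | Compound: One concentration, 20 µM, with 1.0% DMSO | Also added: Phospho 17-mer peptide substrate | Signal: Absorbance at 630 nm | Incubation: 45 min enzyme reaction at room temperature | Measure: % inhibition of SCP-1 phosphate liberation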
# LMPTP block: LMPTP phosphatase inhibitors, primary screen, biochemical, fluorescence intensity, uHTS; Low molecular weight phosphotyrosine protein phosphatase (Homo sapiens), P24666; AID 651560, 2012; inhibition, % at 20 µM; recombinant LMPTP-A, OMFP fluorogenic substrate; 0.22% of 360,000 active;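 active = compounds that cut the enzyme signal by at least half of the control window in the single-dose screen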;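 note: plate controls were DMSO wells with enzyme plus substrate for no effect and substrate without enzyme for full effect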
#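 Test system – LMPTP-A enzyme · Amount – LMPTP-A at 0.625 nM final in the reaction · Buffer or medium – Bis-Tris pH 6.0, DTT, detergent · Reagent – OMFP 400 µM · Doses – single 20 µM dose · Schedule – reaction 50 min, room temperature, dark · Detection – fluorescence intensity of OMFP turnover product · Evaluation – percent inhibition versus substrate-only and uninhibited controls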
# Rpn11 confirm: Rpn11 (PSMD14) deubiquitinase inhibitors, confirmation, biochemical, fluorescence polarization, single concentration. shares compounds with Rpn11 inh. purified human 26S proteasome, Ub4-pepOG fluorescence polarization; proteasome pretreated with epoxomicin. inhibition, % at 20 µM. 29% of 1,900 active
# MMP-2 counter: MMP-2 enzyme inhibition, confirmation, counter-screen for RPN11 inhibitor project, biochemical, fluorescence, single concentration; 4% of 1,900 active; inhibition, % at 20 µM; shares compounds with Rpn11 inh; recombinant MMP-2, FRET peptide cleavage fluorescence; AID 602330, 2012;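 note: human MMP-2 activated beforehand with APMA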
# Thrombin inh: bovine thrombin protease inhibition, confirmation, counter-screen for Rpn11 inhibitor project, biochemical, fluorescence polarization, single concentration | AID 602333, 2012 | shares compounds with Rpn11 inh | bovine thrombin cleavage of Ub4-pepOG | inhibition, % at 20 µM | 13% of 1,900 active;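 active = mean inhibition at least 40% at 20 µM, or signal 3 deviations below plate average, so some actives read negative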;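 note: plate controls were thrombin with DMSO for no effect and buffer wells lacking thrombin for full effect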
# Target sequence (P00735 whole entry, looked up): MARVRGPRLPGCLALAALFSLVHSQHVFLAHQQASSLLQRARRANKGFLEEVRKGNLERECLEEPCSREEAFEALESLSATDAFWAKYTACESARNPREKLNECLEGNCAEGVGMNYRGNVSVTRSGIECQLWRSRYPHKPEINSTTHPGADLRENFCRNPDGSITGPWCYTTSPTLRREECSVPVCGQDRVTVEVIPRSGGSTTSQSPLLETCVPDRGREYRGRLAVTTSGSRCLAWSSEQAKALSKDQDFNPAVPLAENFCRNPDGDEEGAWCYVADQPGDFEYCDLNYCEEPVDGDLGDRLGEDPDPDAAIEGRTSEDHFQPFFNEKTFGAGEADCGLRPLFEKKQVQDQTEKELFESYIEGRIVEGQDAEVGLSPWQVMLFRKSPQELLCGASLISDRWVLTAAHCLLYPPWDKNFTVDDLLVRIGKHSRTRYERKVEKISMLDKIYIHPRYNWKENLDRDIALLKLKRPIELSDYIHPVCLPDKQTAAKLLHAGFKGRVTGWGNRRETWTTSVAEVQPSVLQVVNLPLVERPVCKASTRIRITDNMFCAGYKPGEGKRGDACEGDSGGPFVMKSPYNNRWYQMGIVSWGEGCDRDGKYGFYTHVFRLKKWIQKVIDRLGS
# * = called active by the depositor; x = no result given; + = active, no number. A selection: hits, their analogues and other compounds. The true share with any hit is near 2%. Cut-off read from the data, not from the text of the source, unless noted: active = inhibition above about 40%; inactive = the rest.
SMILES,STEP block,DNMT1 inh,Rpn11 inh,Scp1 inh,LMPTP block,Rpn11 confirm,MMP-2 counter,Thrombin inh
NNC(=O)c1ccc(CSc2cccc3cccnc23)cc1,-1,-2,3,6,1,x,x,x
CCC(=O)NC(c1cccs1)c1cc([N+](=O)[O-])c2cccnc2c1O (stereo unspecified),2,-13,40*,-13,6,48*,27,-20
CCOC(=O)Cn1c(=NC(=O)c2ccc([N+](=O)[O-])s2)sc2ccccc21,1,9,44*,-12,1,-5,-39,-75
CCOC(=O)C1=C(c2ccccc2)NC(=S)NC1C (stereo unspecified),-1,3,112*,6,-1,-14,-39,-26
NC(=O)CC(NC(=O)Cc1ccc(Cl)cc1)c1ccc(NC2CCCC2)c([N+](=O)[O-])c1 (stereo unspecified),-1,-2,45*,-6,1,47*,-10,30
CCn1c(O)c(/C=C/C=C/C=Nc2ccccc2)sc1=S,0,-11,38,-1,1,x,x,x
O=C(CN(C(=O)c1csnn1)c1ccc2c(c1)OCCO2)NCc1ccc(F)cc1,3,-1,48*,-2,-1,6,-6,-1
N#CCC(=O)N/N=C/c1ccccc1Cl,-10,-1,53*,-2,-1,-15,13,-13
Cc1c(C(=O)N2CCOCC2)sc(NC(=O)c2ccc3c(c2)OCO3)c1C#N,2,3,41*,24,1,-4,5,-17
C=C(CC[C@@H](O)C(C)(C)O)[C@H]1CC[C@]2(C)[C@@H]1CCC1[C@@]3(C)CCC(=O)C(C)(C)C3CC[C@]12C (stereo partly specified),3,-4,2,4,0,x,x,x
COc1cc(OC)c2ccc(=O)oc2c1C(CCN1CCCC1)c1ccc2c(c1)OCO2 (stereo unspecified),2,2,-3,-3,5,x,x,x
CC1(C(=O)NCc2ccccc2)CSCC(=O)N1Cc1ccco1 (stereo unspecified),x,x,x,x,-2,x,x,x
Cc1ccccc1NC(=O)c1cc(C(=O)c2cc(Cl)ccc2O)cn(-c2ccccc2C)c1=O,2,-13,47*,-9,1,11,-79,-17
CS(=O)(=O)C1=NSC2=NC(=O)/C(=C\c3cccn3-c3ccccc3Cl)C(=N)N21,-3,13,59*,27,15,79*,3,39
Cc1ccsc1C1NC(=O)c2ccccc2N1 (stereo unspecified),-2,1,2,-12,-1,x,x,x
O=C(NCc1cccc(CNC(=O)c2ccco2)c1)c1ccco1,-2,0,-2,1,-3,x,x,x
CCOC(=O)/C(C#N)=N/Nc1ccccc1OC,-3,2,40*,-11,-1,-7,-20,-11
CC1(C)NC(=O)N(CC(O)COc2cc3ccccc3cc2C(=O)N2CCCCC2)C1=O (stereo unspecified),24,-56,67*,-3,-3,-29,-18,-13
O=C1O[C@@H](c2ccccc2)C[C@@H](O)C(=O)CCCc2ccccc21,x,x,x,x,1,x,x,x
CCCS(=O)(=O)c1nc(S(=O)(=O)c2ccc(C)cc2)c(NCCCN2CCCC2=O)s1,-2,0,-3,-6,-1,x,x,x
CC(C)C[C@@H](COCc1ccc([N+](=O)[O-])cc1)N1CCN(C(=O)c2ccc(C(F)(F)F)cc2)CCC1=O,x,x,x,x,2,x,x,x
Cc1nonc1NC(=O)Nc1cccnc1,-5,-2,+,2,0,1,-9,-14
COc1ccc2c(-c3cc4ccc(OCc5ccc(F)cc5)cc4oc3=O)cc(=O)oc2c1,0,-12,78*,1,14,16,-43,18
COc1cc(-c2noc(CCC(=O)Nc3cccnc3)n2)cc(OC)c1OC,0,-1,36*,4,-2,-7,-6,-8
CNC(=O)NC(=O)CSc1nc2ccccc2n1CCOC,-3,5,1,-2,0,x,x,x
SMILES,STEP block,DNMT1 inh,Rpn11 inh,Scp1 inh,LMPTP block,Rpn11 confirm,MMP-2 counter,Thrombin inh
COc1ccc(CCNc2ccc(C(CC(N)=O)NC(=O)Cc3cccc4ccccc34)cc2[N+](=O)[O-])cc1 (stereo unspecified),2,34,42*,-8,3,52*,-21,30
CC1C(=O)N(Cc2cn(CCC3OCCCO3)nn2)CCS(=O)(=O)N1Cc1ccc(-c2ccncc2)cc1 (stereo unspecified),0,4,3,x,-1,x,x,x
S=c1[nH]nc(-c2cc(-c3ccccc3)n[nH]2)n1/N=C/c1ccc(Br)s1,3,28,+,0,28,91*,5,49*
Cc1c(O)ccc(/C(Cc2ccc3ccccc3n2)=N\N)c1O,-3,-13,48*,-4,1,-4,-5,-16
CC1(C)Cc2c(cnn2-c2ccc(F)cc2)C(NC(=O)C2=CC(=O)CC(C)(C)O2)C1 (stereo unspecified),0,3,3,x,-2,x,x,x
O=C(N/N=C\c1cc([N+](=O)[O-])ccc1N1CCCC1)c1ccccn1,4,1,1,-1,1,x,x,x
Cc1cc2ncn(/N=C/c3ccc([N+](=O)[O-])s3)c2cc1C,-2,-27,41*,4,1,9,8,-8
O=C(CSc1nnc(-c2ccco2)o1)c1ccccc1Cl,-3,-7,2,-4,0,x,x,x
COc1ccc(CN2CCNC(=O)C2CC(=O)N(C)Cc2nccn2C)cc1OC (stereo unspecified),-1,-7,47*,21,-1,5,-28,33
c1coc(-c2nnc(SCc3nc4ccccc4[nH]3)o2)c1,0,9,46*,-4,1,-3,-1,-12
Cn1nc([N+](=O)[O-])nc1Sc1cccc2cccnc12,1,-11,46*,-1,1,8,-33,-11
O=C(Cc1ccc(S(=O)(=O)N2CCOCC2)s1)NCC1CCCCC1,1,3,6,20,2,x,x,x

# Screening results: PubChem, Sanford-Burnham Center for Chemical Genomics
